How the values were obtained:
[1] = tested on: UACC-62; assay: Cytotoxicity against human UACC-62 cells assessed as inhibition of cell growth measured after 48 hrs by SRB assay; format: functional
[2] = tested on: HCT-15; assay: Cytotoxicity against human HCT-15 cells assessed as inhibition of cell growth measured after 48 hrs by SRB assay; format: functional
[3] = tested on: KM12; assay: Cytotoxicity against human KM12 cells assessed as inhibition of cell growth measured after 48 hrs by SRB assay; format: functional
[4] = tested on: SF-539; assay: Cytotoxicity against human SF-539 cells assessed as inhibition of cell growth measured after 48 hrs by SRB assay; format: functional
[5] = tested on: IGROV-1; assay: Cytotoxicity against human IGROV-1 cells assessed as inhibition of cell growth measured after 48 hrs by SRB assay; format: functional
[6] = tested on: 786-0; assay: Cytotoxicity against human 786-0 cells assessed as inhibition of cell growth measured after 48 hrs by SRB assay; format: functional
[7] = tested on: HeLa; assay: Antiproliferative activity against human HeLa cells assessed as decrease in cell growth measured after 48 hrs by SRB method; format: functional, cell-based
[8] = tested on: U-251; assay: Cytotoxicity against human U-251 cells assessed as inhibition of cell growth measured after 48 hrs by SRB assay; format: functional
[9] = tested on: MCF7; assay: Cytotoxicity against human MCF7 cells assessed as inhibition of cell growth measured after 48 hrs by SRB assay; format: functional
[10] = Cytotoxicity against human SK-MEL-5 cells assessed as inhibition of cell growth measured after 48 hrs by SRB assay; format: functional
[11] = organism: Bos taurus; assay: Inhibition of [3H]colchicine binding to bovine tubulin at 5 uM measured after 10 mins by scintillation counting
Procedure, shortened: (§1)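 Purified bovine brain tubulin at 1.0 µM was mixed with 5.0 µM [3H]colchicine and inhibitor, plus components that stabilize colchicine binding, in 5% DMSO; tubulin was added last, on ice. Binding ran 10 min at 37 °C and was stopped with ice water. Mixtures were filtered through stacked DEAE-cellulose filters, and bound radiolabel was measured by scintillation counting.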

[12] = tested on: MDA-MB-231; assay: Cytotoxicity against human MDA-MB-231 cells assessed as inhibition of cell growth measured after 48 hrs by SRB assay; format: functional
[13] = tested on: NCI-H23; assay: Cytotoxicity against human NCI-H23 cells assessed as inhibition of cell growth measured after 48 hrs by SRB assay; format: functional
[14] = tested on: HT-29; assay: Cytotoxicity against human HT-29 cells assessed as inhibition of cell growth measured after 48 hrs by SRB assay; format: functional
[15] = organism: Bos taurus; assay: Inhibition of [3H]colchicine binding to bovine tubulin at 1 uM measured after 10 mins by scintillation counting; procedure, shortened: as §1
[16] = tested on: SK-MEL-28; assay: Cytotoxicity against human SK-MEL-28 cells assessed as inhibition of cell growth measured after 48 hrs by SRB assay; format: functional
[17] = tested on: M14; assay: Cytotoxicity against human M14 cells assessed as inhibition of cell growth measured after 48 hrs by SRB assay; format: functional
[18] = tested on: HCC 2998; assay: Cytotoxicity against human HCC 2998 cells assessed as inhibition of cell growth measured after 48 hrs by SRB assay; format: functional
[19] = tested on: K562; assay: Cytotoxicity against human K562 cells assessed as inhibition of cell growth measured after 48 hrs by SRB assay; format: functional
[20] = tested on: SK-OV-3; assay: Antiproliferative activity against human SK-OV-3 cells assessed as decrease in cell growth measured after 48 hrs by SRB method; format: functional, cell-based; conditions: SK-OV-3, 48 h
[21] = tested on: SK-MEL-2; assay: Cytotoxicity against human SK-MEL-2 cells assessed as inhibition of cell growth measured after 48 hrs by SRB assay; format: functional
[22] = tested on: Hs-578T; assay: Cytotoxicity against human Hs-578T cells assessed as inhibition of cell growth measured after 48 hrs by SRB assay; format: functional
[23] = tested on: PC-3; assay: Cytotoxicity against human PC-3 cells assessed as inhibition of cell growth measured after 48 hrs by SRB assay; format: functional
[24] = tested on: NCI-H460; assay: Cytotoxicity against human NCI-H460 cells assessed as inhibition of cell growth measured after 48 hrs by SRB assay; format: functional
[25] = tested on: SF-295; assay: Cytotoxicity against human SF-295 cells assessed as inhibition of cell growth measured after 48 hrs by SRB assay; format: functional
[26] = tested on: SR; assay: Cytotoxicity against human SR cells assessed as inhibition of cell growth measured after 48 hrs by SRB assay; format: functional
[27] = tested on: A498; assay: Cytotoxicity against human A498 cells assessed as inhibition of cell growth measured after 48 hrs by SRB assay; format: functional
[28] = tested on: COLO 205; assay: Cytotoxicity against human COLO 205 cells assessed as inhibition of cell growth measured after 48 hrs by SRB assay; format: functional
[29] = Toxicity in NCr athymic nude nu/nu mouse xenografted human U251 cells assessed as body weight change at 50 mg/kg once in a week relative to temozolomide; format: organism-based; conditions: in vivo, 17.5 mg/kg, 168 h, in the assay text read “17.5 mg/kg twice in a week” for “50 mg/kg once in a week”
Procedure, shortened: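 NCr athymic nu/nu nude mice (8 wk; equal numbers of males and females) received 500,000 U251 glioma cells in the lateral flank. Once tumors were visible, mice were dosed with carrier (5% DMSO, 5% Kolliphor-15, 90% normal saline), temozolomide at 50 mg/kg/wk, or test compound at 17.5 mg/kg twice weekly until the end of the study. Body weight was monitored and tumors were caliper-measured twice weekly; n=6–8.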

[30] = tested on: HOP-62; assay: Cytotoxicity against human HOP-62 cells assessed as inhibition of cell growth measured after 48 hrs by SRB assay; format: functional
[31] = tested on: SW-620; assay: Cytotoxicity against human SW-620 cells assessed as inhibition of cell growth measured after 48 hrs by SRB assay; format: functional
[32] = tested on: LOX IMVI; assay: Cytotoxicity against human LOX IMVI cells assessed as inhibition of cell growth measured after 48 hrs by SRB assay; format: functional
[33] = tested on: SF-268; assay: Cytotoxicity against human SF-268 cells assessed as inhibition of cell growth measured after 48 hrs by SRB assay; format: functional
[34] = tested on: CCRF-CEM; assay: Cytotoxicity against human CCRF-CEM cells assessed as inhibition of cell growth measured after 48 hrs by SRB assay; format: functional
[35] = Induction of microtubule depolymerisation in rat A-10 cell line measured after 18 hrs by indirect immunofluorescence method; conditions: a10
Procedure, shortened: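 Rat A-10 cells, chosen because they arrest in interphase without significant mitotic accumulation, were exposed to compounds for 18 h. Cellular microtubules were then visualized by indirect immunofluorescence. EC50 values come from at least three independent experiments.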

[36] = tested on: RPMI-8226; assay: Cytotoxicity against human RPMI-8226 cells assessed as inhibition of cell growth measured after 48 hrs by SRB assay; format: functional
[37] = tested on: UO-31; assay: Cytotoxicity against human UO-31 cells assessed as inhibition of cell growth measured after 48 hrs by SRB assay; format: functional
[38] = tested on: SN12C; assay: Cytotoxicity against human SN12C cells assessed as inhibition of cell growth measured after 48 hrs by SRB assay; format: functional
[39] = tested on: OVCAR-5; assay: Cytotoxicity against human OVCAR-5 cells assessed as inhibition of cell growth measured after 48 hrs by SRB assay; format: functional
[40] = tested on: NCI-H522; assay: Cytotoxicity against human NCI-H522 cells assessed as inhibition of cell growth measured after 48 hrs by SRB assay; format: functional
[41] = Antiproliferative activity against human SK-OV-3 MDR-1-6/6 cells expressing Pgp assessed as decrease in cell growth measured after 48 hrs by SRB method; format: functional; conditions: SK-OV-3, 48 h

## COc1cccc2cc(N(C)c3nc(C)nc4c3CCC4)ccc12
[1]
  GI50: 1490 nM
[2]
  GI50: < 10 nM
[3]
  GI50: < 10 nM
[4]
  GI50: < 10 nM
[5]
  GI50: < 10 nM
[6]
  GI50: < 10 nM
[7]
  IC50: 3.4 nM
[8]
  GI50: < 10 nM
[9]
  GI50: < 10 nM
[10]
  GI50: < 10 nM
[11]
  inhibition: 98%
[12]
  GI50: < 10 nM
[13]
  GI50: < 10 nM
[14]
  GI50: < 10 nM
[15]
  inhibition: 86%
[16]
  GI50: 5630 nM
[17]
  GI50: < 10 nM
[18]
  GI50: < 10 nM
[19]
  GI50: < 10 nM
[20]
  IC50: 2.7 nM
[21]
  GI50: < 10 nM
[22]
  GI50: < 10 nM
[23]
  GI50: < 10 nM
[24]
  GI50: < 10 nM
[25]
  GI50: < 10 nM
[26]
  GI50: < 10 nM
[27]
  GI50: < 10 nM
[28]
  GI50: < 10 nM
[29]
  Activity: Non-Toxic
[30]
  GI50: < 10 nM
[31]
  GI50: < 10 nM
[32]
  GI50: < 10 nM
[33]
  GI50: < 10 nM
[34]
  GI50: < 10 nM
[35]
  EC50: 4.5 nM
[36]
  GI50: < 10 nM
[37]
  GI50: 10.7 nM
[38]
  GI50: < 10 nM
[39]
  GI50: < 10 nM
[40]
  GI50: < 10 nM
[41]
  IC50: 5.7 nM

Source: ChEMBL document CHEMBL4680306, “The 3-D conformational shape of N-naphthyl-cyclopenta[d]pyrimidines affects their potency as microtubule targeting agents and their antitumor activity” (Bioorg Med Chem, 2021)
